Results from ChEMBL document CHEMBL3992547, “Antimicrobial activity of rhodanine-3-acetic acid derivatives” (Bioorg Med Chem, 2017).
Values after ≈ are worked out from the molar mass of the structure shown. Active and inactive are the calls of the source. The rule behind the calls is not given here.

Tests used:
[1] = system: Mycobacterium tuberculosis; experiment: Antimycobacterial activity against Mycobacterium tuberculosis H37Rv 331/88 measured after 14 days by micromethod; type: functional; conditions: H37Rv 331/88, 336 h
[2] = system: Mycobacterium avium; experiment: Antimycobacterial activity against Mycobacterium avium 330/88 measured after 21 days by micromethod; type: functional; conditions: 330/88, 504 h
[3] = system: Aspergillus fumigatus; experiment: Antifungal activity against Aspergillus fumigatus 231 after 24 hrs by microdilution broth assay; type: functional; conditions: Aspergillus fumigatus, 231, 24 h
How it was run: (§1)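 Broth microdilution per CLSI M27-A3 and M38-A2 in RPMI 1640 with glutamine, buffered to pH 7.0 with MOPS. Compounds are diluted in DMSO. Final inoculum is 5 × 10³ CFU/mL for yeasts and 0.5–5 × 10⁴ CFU/mL for moulds. Plates are incubated in the dark at 35 °C in humid air and read visually and/or at 540 nm after 24 and 48 h. MIC is ≥80% growth reduction (IC₈₀) for yeasts and ≥50% (IC₅₀) for filamentous fungi.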

[4] = system: Candida albicans; experiment: Antifungal activity against Candida albicans ATCC 44859 after 24 hrs by microdilution broth assay; type: functional; conditions: ATCC 44859, 24 h; how it was run: as §1
[5] = system: Trichosporon asahii; experiment: Antifungal activity against Trichosporon asahii 1188 after 24 hrs by microdilution broth assay; type: functional; conditions: Trichosporon asahii, 1188, 24 h; how it was run: as §1
[6] = system: Nakaseomyces glabratus; experiment: Antifungal activity against Candida glabrata 20/I after 48 hrs by microdilution broth assay; type: functional; how it was run: as §1
[7] = system: Mycobacterium kansasii; experiment: Antimycobacterial activity against Mycobacterium kansasii isolate 235/80 after 14 days by micromethod; type: functional; conditions: isolate 235/80, 336 h
[8] = system: Mycobacterium avium; experiment: Antimycobacterial activity against Mycobacterium avium 330/88 measured after 14 days by micromethod; type: functional; conditions: 330/88, 336 h
[9] = system: Trichophyton mentagrophytes; experiment: Antifungal activity against Trichophyton mentagrophytes 445 after 72 hrs by microdilution broth assay; type: functional; conditions: Trichophyton mentagrophytes, 445, 72 h
How it was run: (§2)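 Broth microdilution per CLSI M38-A2 in RPMI 1640 with glutamine, buffered to pH 7.0 with MOPS, with DMSO as diluent. Final inoculum is 0.5–5 × 10⁴ CFU/mL. Plates are incubated in the dark at 35 °C in humid air and read visually and/or at 540 nm after 72 and 120 h. MIC is at least 50% growth reduction versus control.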

[10] = system: Pseudomonas aeruginosa; experiment: Antibacterial activity against Pseudomonas aeruginosa CCM 1961 up to 500 uM incubated for 24 to 48 hrs under dark condition by microdilution broth assay; type: functional
How it was run: (§3)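 Broth microdilution per M07-A07, modified, in Mueller-Hinton broth adjusted to pH 7.4 (±0.2). Inoculum is prepared in sterile water to McFarland 0.5 (1.5 × 10⁸ CFU/mL). Plates are incubated in the dark at 35 °C in humid air. MIC is read after 24 and 48 h as at least 95% growth reduction versus control (IC₉₅).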

[11] = system: Candida tropicalis; experiment: Antifungal activity against Candida tropicalis 156 after 24 hrs by microdilution broth assay; type: functional; conditions: Candida tropicalis, 156, 24 h; how it was run: as §1
[12] = system: Trichosporon asahii; experiment: Antifungal activity against Trichosporon asahii 1188 after 48 hrs by microdilution broth assay; type: functional; conditions: Trichosporon asahii, 1188, 48 h; how it was run: as §1
[13] = system: Nakaseomyces glabratus; experiment: Antifungal activity against Candida glabrata 20/I after 24 hrs by microdilution broth assay; type: functional; how it was run: as §1
[14] = system: Mycobacterium tuberculosis; experiment: Antimycobacterial activity against Mycobacterium tuberculosis H37Rv 331/88 measured after 21 days by micromethod; type: functional; conditions: H37Rv 331/88, 504 h
[15] = Solubility of the compound in Sula's semisynthetic medium up to 1 mM; type: physicochemical
[16] = system: Trichophyton mentagrophytes; experiment: Antifungal activity against Trichophyton mentagrophytes 445 after 120 hrs by microdilution broth assay; type: functional; conditions: Trichophyton mentagrophytes, 445, 120 h; how it was run: as §2
[17] = system: Mycobacterium kansasii; experiment: Antimycobacterial activity against Mycobacterium kansasii isolate 6509/96 after 7 days by micromethod; type: functional; conditions: isolate 6509/96, 168 h
[18] = system: Mycobacterium kansasii; experiment: Antimycobacterial activity against Mycobacterium kansasii isolate 235/80 after 7 days by micromethod; type: functional; conditions: isolate 235/80, 168 h
[19] = system: Mycobacterium kansasii; experiment: Antimycobacterial activity against Mycobacterium kansasii isolate 6509/96 after 21 days by micromethod; type: functional; conditions: isolate 6509/96, 504 h
[20] = system: Candida tropicalis; experiment: Antifungal activity against Candida tropicalis 156 after 48 hrs by microdilution broth assay; type: functional; conditions: Candida tropicalis, 156, 48 h; how it was run: as §1
[21] = system: Mycobacterium kansasii; experiment: Antimycobacterial activity against Mycobacterium kansasii isolate 235/80 after 21 days by micromethod; type: functional; conditions: isolate 235/80, 504 h
[22] = system: Candida albicans; experiment: Antifungal activity against Candida albicans ATCC 44859 after 48 hrs by microdilution broth assay; type: functional; conditions: ATCC 44859, 48 h; how it was run: as §1
[23] = system: Klebsiella pneumoniae; experiment: Antibacterial activity against ESBL positive Klebsiella pneumoniae J 14368/08 up to 500 uM incubated for 24 to 48 hrs under dark condition by microdilution broth assay; type: functional; how it was run: as §3
[24] = system: Aspergillus fumigatus; experiment: Antifungal activity against Aspergillus fumigatus 231 after 48 hrs by microdilution broth assay; type: functional; conditions: Aspergillus fumigatus, 231, 48 h; how it was run: as §1
[25] = system: Mycobacterium kansasii; experiment: Antimycobacterial activity against Mycobacterium kansasii isolate 6509/96 after 14 days by micromethod; type: functional; conditions: isolate 6509/96, 336 h
[26] = system: Klebsiella pneumoniae; experiment: Antibacterial activity against Klebsiella pneumoniae D 11750/08 up to 500 uM incubated for 24 to 48 hrs under dark condition by microdilution broth assay; type: functional; how it was run: as §3
[27] = system: Lichtheimia corymbifera; experiment: Antifungal activity against Absidia corymbifera 272 after 24 to 48 hrs hrs by microdilution broth assay; type: functional; how it was run: as §1
[28] = system: Pichia kudriavzevii; experiment: Antifungal activity against Candida krusei E28 after 24 to 48 hrs hrs by microdilution broth assay; type: functional; how it was run: as §1
[29] = system: Enterococcus; experiment: Antibacterial activity against Enterococcus sp. J 14365/08 incubated for 24 hrs under dark condition by microdilution broth assay; conditions: J 14365/08, 24 h
[30] = system: Escherichia coli; experiment: Antibacterial activity against Escherichia coli CCM 4517 incubated for 48 hrs under dark condition by microdilution broth assay; type: functional; conditions: CCM 4517, 48 h; how it was run: as §3
[31] = system: Staphylococcus aureus; experiment: Antibacterial activity against methicillin-resistant Staphylococcus aureus H 5996/08 incubated for 48 hrs under dark condition by microdilution broth assay; type: functional; conditions: H 5996/08, 48 h
How it was run: (§4)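 Microdilution broth method modified per M07-A07, in Mueller-Hinton broth adjusted to pH 7.4 (±0.2). Inoculum made in sterile water to 0.5 McFarland (1.5 × 10⁸ CFU/mL). Plates incubated in the dark at 35 °C in a humid atmosphere, with reads at 24 and 48 h. MIC taken as at least 95% growth reduction (IC₉₅) versus control.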

[32] = system: Escherichia coli; experiment: Antibacterial activity against Escherichia coli CCM 4517 incubated for 24 hrs under dark condition by microdilution broth assay; type: functional; conditions: CCM 4517, 24 h; how it was run: as §3
[33] = system: Staphylococcus epidermidis; experiment: Antibacterial activity against Staphylococcus epidermidis H 6966/08 incubated for 48 hrs under dark condition by microdilution broth assay; type: functional; conditions: H 6966/08, 48 h; how it was run: as §3
[34] = system: Enterococcus; experiment: Antibacterial activity against Enterococcus sp. J 14365/08 incubated for 48 hrs under dark condition by microdilution broth assay; conditions: J 14365/08, 48 h
[35] = system: Staphylococcus epidermidis; experiment: Antibacterial activity against Staphylococcus epidermidis H 6966/08 incubated for 24 hrs under dark condition by microdilution broth assay; type: functional; conditions: H 6966/08, 24 h; how it was run: as §3
[36] = system: Staphylococcus aureus; experiment: Antibacterial activity against Staphylococcus aureus CCM 4516/08 incubated for 24 hrs under dark condition by microdilution broth assay; type: functional; conditions: CCM 4516/08, 24 h; how it was run: as §3
[37] = system: Staphylococcus aureus; experiment: Antibacterial activity against Staphylococcus aureus CCM 4516/08 incubated for 48 hrs under dark condition by microdilution broth assay; type: functional; conditions: CCM 4516/08, 48 h; how it was run: as §3
[38] = system: Staphylococcus aureus; experiment: Antibacterial activity against methicillin-resistant Staphylococcus aureus H 5996/08 incubated for 24 hrs under dark condition by microdilution broth assay; type: functional; conditions: H 5996/08, 24 h; how it was run: as §4

SMILES	MIC [1]	MIC [2]	MIC50 [3]	MIC80 [4]	MIC80 [5]	MIC80 [6]	MIC [7]	MIC [8]	Activity [10]	MIC [14]	solubility [15]	MIC [17]	MIC [18]	MIC [19]	MIC [21]	Activity [23]	MIC [25]	Activity [26]	Activity [27]	Activity [28]	further results
O=C(CN1C(=O)CSC1=S)Oc1ccc(Cl)cc1	250 µM (≈ 75.4 µg/mL)	1000 µM (≈ 302 µg/mL)	> 500 µM	> 500 µM	> 500 µM	> 500 µM	500 µM (≈ 151 µg/mL)	1000 µM (≈ 302 µg/mL)	inactive	500 µM (≈ 151 µg/mL)	Soluble	250 µM (≈ 75.4 µg/mL)	250 µM (≈ 75.4 µg/mL)	500 µM (≈ 151 µg/mL)	1000 µM (≈ 302 µg/mL)	inactive	500 µM (≈ 151 µg/mL)	inactive	inactive	inactive	MIC50 [9]: 500 µM (≈ 151 µg/mL); MIC80 [11]: > 500 µM; MIC80 [12]: > 500 µM; MIC80 [13]: > 500 µM; MIC50 [16]: 500 µM (≈ 151 µg/mL); MIC80 [20]: > 500 µM; MIC80 [22]: > 500 µM; MIC50 [24]: > 500 µM
OC(Cn1cncn1)(Cn1cncn1)c1ccc(F)cc1F [FLUCONAZOLE]	–	–	> 500 µM	0.24 µM (≈ 0.0735 µg/mL)	250 µM (≈ 76.6 µg/mL)	500 µM (≈ 153 µg/mL)	–	–	–	–	–	–	–	–	–	–	–	–	–	–	MIC50 [9]: 7.81 µM (≈ 2.39 µg/mL); MIC80 [11]: > 500 µM; MIC80 [12]: 500 µM (≈ 153 µg/mL); MIC80 [13]: 62.5 µM (≈ 19.1 µg/mL); MIC50 [16]: 125 µM (≈ 38.3 µg/mL); MIC80 [20]: > 500 µM; MIC80 [22]: 0.24 µM (≈ 0.0735 µg/mL); MIC50 [24]: > 500 µM
COc1ccc(OC(=O)CN2C(=O)CSC2=S)cc1	1000 µM (≈ 297 µg/mL)	1000 µM (≈ 297 µg/mL)	–	–	–	–	1000 µM (≈ 297 µg/mL)	1000 µM (≈ 297 µg/mL)	inactive	1000 µM (≈ 297 µg/mL)	Soluble	1000 µM (≈ 297 µg/mL)	1000 µM (≈ 297 µg/mL)	1000 µM (≈ 297 µg/mL)	1000 µM (≈ 297 µg/mL)	inactive	1000 µM (≈ 297 µg/mL)	inactive	inactive	inactive	MIC95 [29]: 500 µM (≈ 149 µg/mL); MIC95 [30]: > 500 µM; MIC95 [31]: > 500 µM; MIC95 [32]: > 500 µM; MIC95 [33]: > 500 µM; MIC95 [34]: > 500 µM; MIC95 [35]: 500 µM (≈ 149 µg/mL); MIC95 [36]: > 500 µM; MIC95 [37]: > 500 µM; MIC95 [38]: > 500 µM
O=C(CN1C(=O)/C(=C/c2cc(Cl)ccc2O)SC1=S)Nc1ccc(Cl)cc1	16 µM (≈ 7.03 µg/mL)	250 µM (≈ 110 µg/mL)	–	–	–	–	125 µM (≈ 54.9 µg/mL)	250 µM (≈ 110 µg/mL)	inactive	32 µM (≈ 14.1 µg/mL)	Insoluble	125 µM (≈ 54.9 µg/mL)	125 µM (≈ 54.9 µg/mL)	250 µM (≈ 110 µg/mL)	250 µM (≈ 110 µg/mL)	inactive	250 µM (≈ 110 µg/mL)	inactive	inactive	inactive	MIC95 [29]: > 250 µM; MIC95 [30]: > 250 µM; MIC95 [31]: > 250 µM; MIC95 [32]: > 250 µM; MIC95 [33]: > 250 µM; MIC95 [34]: > 250 µM; MIC95 [35]: 250 µM (≈ 110 µg/mL); MIC95 [36]: 250 µM (≈ 110 µg/mL); MIC95 [37]: > 250 µM; MIC95 [38]: 125 µM (≈ 54.9 µg/mL)
